ABHD5-PLIN5 inh: blocks binding of human ABHD5 to perilipin-5. Split G. princeps luciferase complementation, luminescence, 4 h. inhibition, % at 4 µM. hit rate 0.78% among 360,000. AID 602281;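 active means inhibition above the mean inhibition across every tested compound plus 3 SD, cut at about 22% in these data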;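 further: 0% = DMSO only wells and the 100% control is not disclosed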
Rpn11 inh: blocks the human proteasome subunit Rpn11 | human 26S proteasome, Ub4-pepOG fluorescence polarization; 20S core pre-blocked with epoxomicin | inhibition, % at 20 µM | hit rate 0.59% among 360,000;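 active means inhibition at 20 µM, scaled to each plate's controls, above about 33%, limit read from the data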
Target sequence (O00487 whole entry, looked up): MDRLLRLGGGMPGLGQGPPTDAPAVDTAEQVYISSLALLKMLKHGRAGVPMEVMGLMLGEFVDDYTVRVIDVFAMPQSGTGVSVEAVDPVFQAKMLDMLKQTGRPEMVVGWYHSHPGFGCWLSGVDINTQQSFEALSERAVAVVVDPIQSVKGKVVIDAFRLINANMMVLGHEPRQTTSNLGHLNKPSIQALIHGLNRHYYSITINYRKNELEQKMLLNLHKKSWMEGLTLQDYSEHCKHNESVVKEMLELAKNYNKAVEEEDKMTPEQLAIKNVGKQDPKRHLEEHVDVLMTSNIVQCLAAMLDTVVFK
Rin1-Abl PPI inh: inhibitors of human Rin1-Abl protein interaction; TR-FRET Rin1/Abl binding, biochemical; inhibition, % at 7.35 µM; hit rate 0.4% among 360,000; in the data active means inhibition above about 5%, passing the limit was not always enough
NadD inh: inhibitors of Staphylococcus aureus NadD; purified NadD enzyme, colorimetric absorbance read-out; inhibition, % at 20 µM; hit rate 0.78% among 360,000; AID 602399; in the data active means inhibition above about 26%
Xi reactivation: X-chromosome reactivation activator. XiGFP mouse fibroblasts, % GFP-positive cells imaging, 3 d; cells co-treated with 5-aza-dC sensitizer; scaled so ellipticine positive control = 100%. activation, % at 7.58 µM. hit rate 0.055% among 360,000. AID 743238;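 active means mean normalized replicate activation at least 10% and every replicate at or above 10%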;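 further: 0% = median of on-plate neutral control wells and 100% = ellipticine 6 µM median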
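assay system = SV40-immortalized XiGFP fibroblast cells, line 68-5-11 | buffer or medium = DMEM plus 5-aza-dC sensitizer | doses = single-point pinned compound dosing | times = 3-day compound exposure, then 15 min fixation at room temperature | benchmarks = positive control ellipticine, 6 µM final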
ABHD5 PLIN5 conf: confirmation of human ABHD5-PLIN5 interaction inhibitors; shares compounds with ABHD5-PLIN5 inh; biochemical ABHD5-PLIN5 interaction, luminescence; inhibition, % at 4 µM; hit rate 67% among 2,200; in the data active means inhibition above about 23%;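 further: 0% = DMSO vehicle wells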
HNF4 counter: counter-screen for ABHD5-PLIN5 inhibitors: HNF4 split-luciferase; shares compounds with ABHD5-PLIN5 inh; HNF4 dimerization, luminescence, biochemical; inhibition, % at 4 µM; hit rate 77% among 2,200;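 active means mean inhibition across replicate wells exceeding the computed hit threshold, cut at about 13% in these data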;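 further: light from luciferase halves that rejoin when HNF4 fusion proteins dimerize; 0% = DMSO only wells and the 100% control is not given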
The depositor's hits bear a star; . = no result shown. Only some compounds are listed: those with a hit (about 1.9% of all), similar ones and a draw of the others.

SMILES	ABHD5-PLIN5 inh	Rpn11 inh	Rin1-Abl PPI inh	NadD inh	Xi reactivation	ABHD5 PLIN5 conf	HNF4 counter
CCNC(=O)NC(=O)C(C)OC(=O)CCCc1nc2ccccc2s1 (stereo unspecified)	-4.9	-4.2	1.3	-3.6	0.1	.	.
O=c1[nH]c(/C=C\c2cccc(F)c2)nc(O)c1[N+](=O)[O-]	36.2*	-4.2	1.7	-2.6	0.2	68.6*	53.9*
CCC(=O)N1CC(=O)N2[C@H](CO)[C@@H](c3ccc(C#CC(C)C)cc3)[C@@H]2C1	.	.	.	.	0.0	.	.
C[C@H](CO)N1C[C@H](C)[C@@H](CN(C)C(=O)C2CCCCC2)OCCCC[C@H](C)Oc2ccc(NS(=O)(=O)c3cn(C)cn3)cc2C1=O	.	.	.	.	0.0	.	.
Cc1ccc(S(=O)(=O)N(C)C[C@H]2Oc3cc(C#Cc4ccccc4)ccc3S(=O)(=O)N([C@@H](C)CO)C[C@H]2C)cc1	.	.	.	.	0.9	.	.
COc1ccc2c3c(n(C)c2c1)[C@H](CO)N(C(=O)CN(C)C)CC31CN(S(C)(=O)=O)C1	.	.	.	.	0.2	.	.
CC(=O)N(C)C[C@H]1Oc2cc(-c3ccccc3C)ccc2S(=O)(=O)N([C@@H](C)CO)C[C@H]1C	.	.	.	.	-2.0	.	.
O=C(Nc1ccc2nc3n(c(=O)c2c1)CCCCC3)c1cc([N+](=O)[O-])ccc1F	7.6	-5.9	0.6	3.1	1.3	.	.
COC(=O)c1ccc(CCc2cc(O)c(Br)cc2O)cc1	92.6*	4.7	-0.4	0.2	0.0	21.1	48.2*
C[C@H](CO)N1C[C@H](C)[C@@H](CN(C)C(=O)Cc2ccccc2)Oc2ncc(C#Cc3ccccc3F)cc2C1=O	.	.	.	.	-1.3	.	.
CC(C)(C)NC(=O)/C(=C/c1ccco1)c1ccccc1	9.0	1.2	2.6	0.0	.	.	.
CN(C)CCNC(=O)/C(=C/c1ccc(-c2ccc(Cl)cc2)o1)NC(=O)c1ccccc1	25.0*	-9.5	-8.9	-11.9	0.0	13.2	4.1
CC1CC(C)(C)Nc2ccc(OC(=O)c3ccco3)cc21 (stereo unspecified)	28.1*	-1.0	-1.6	5.1	.	70.9*	61.1*
C[C@H]1CCCCO[C@@H](CN(C)C(=O)C2CCCCC2)[C@@H](C)CN([C@@H](C)CO)C(=O)c2cc(NC(=O)Cc3ccccc3)ccc2O1	.	.	.	.	0.1	.	.
COc1ccc(/C=C(/C(=O)c2cccs2)N2C=CC=CC2=C(C#N)C#N)cc1	33.2*	-9.0	-4.4	-1.3	2.1	58.9*	80.8*
N#CC(C#N)=C1C=CC=CN1/C(=C\c1ccco1)C(=O)c1ccccc1	53.7*	-6.2	-2.9	-2.1	0.0	102.1*	110.2*
Cc1cccc(-n2c(O)c(C=Nc3ccccc3-c3n[nH]c(=S)[nH]c3=O)c3ccccc3c2=O)n1	-1.2	6.3	-3.3	25.9	0.0	.	.
O=C(/C=C/c1cccc(Br)c1)c1ccc2c(c1)OCO2	32.9*	0.8	2.0	-11.1	0.1	74.4*	62.7*
CCOc1ccc(CCNC(=O)Cc2ccc(NC3=NC4CS(=O)(=O)CC4S3)cc2)cc1OCC (stereo unspecified)	-7.0	-0.3	4.8	2.5	0.5	.	.
O=C(NCc1cccnc1)/C(=C\c1ccc(-c2ccc(Br)cc2)o1)S(=O)(=O)c1ccccc1	73.3*	11.9	1.8	0.4	1.3	92.8*	82.7*
O=C(N/N=C/c1ccccc1)C(=O)N/N=C/c1ccccc1	0.7	4.6	3.2	3.4	-0.1	.	.

Screening results from PubChem BioAssay.
